Assay results reported in ChEMBL document CHEMBL2010798, “Selenium-containing naphthalimides as anticancer agents: design, synthesis and bioactivity” (Bioorg Med Chem, 2012).
Activity calls are given as the source filed them. The rule behind the calls is not given here.

How the values were obtained:
A549 = test: Cytotoxicity against human A549 cells by MTT assay; format: functional, cell-based
Nucleic Acid [1] = test: Binding affinity to calf thymus DNA assessed as hyperchromic effect at 10 uM by UV-Vis spectrophotometric analysis; format: nucleic-acid assay; conditions: Bos taurus, in the assay text read “hypochromic” for “hyperchromic”
Summary of the method: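 Its concentration was set by absorption at 260 nm (6600 M⁻¹ cm⁻¹), and it was stored at 4 °C and used within 4 days. UV–vis absorption spectra of compound (10) were recorded in 20 mM Tris–HCl, pH 7.5, 25 °C, with ct-DNA increasing from 0 to 160.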

K562 = test: Cytotoxicity against human K562 cells by MTT assay; format: functional, cell-based
HCT-116 = test: Cytotoxicity against human HCT116 cells by MTT assay; format: functional, cell-based
Nucleic Acid [2] = test: Binding affinity to calf thymus DNA by fluorescence quenching technique; format: nucleic-acid assay; conditions: Bos taurus
Summary of the method: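 Calf thymus DNA was prepared as in line 1. Compound was held at 10 while ct-DNA was titrated at 0, 10, 20, 40, 60, 80, 100, 120, 140 and 160 in 20 mM Tris–HCl, pH 7.5. Solutions were equilibrated for 1 day at 25 °C in the dark, and fluorescence emission was recorded. Kb was fitted to a single-site quenching equation.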

MCF7 = test: Cytotoxicity against human MCF7 cells by MTT assay; format: functional, cell-based
HeLa = test: Cytotoxicity against human HeLa cells by MTT assay; format: functional, cell-based

Compound | IC50 (A549) [µM] | Activity (Nucleic Acid [1]) | IC50 (K562) [µM] | IC50 (HCT-116) [µM] | Kb (Nucleic Acid [2]) [×10⁴ /M] | IC50 (MCF7) [µM] | IC50 (HeLa) [µM]
CN(C)CCN1C(=O)c2cccc3c(NCC[Se]c4ccccc4)ccc(c23)C1=O | 17.4 | Active | 11.7 | 19.5 | 2.43 | 18.2 | 16.8
CN(C)CCN1C(=O)c2cccc3c(N4CC[Se]CC4)ccc(c23)C1=O | 8.7 |  | 5.3 | 5.4 |  | 5.3 | 5.6
CN(C)CCN1C(=O)c2cccc3c(NCC[Se]c4ccc(OC(F)(F)F)cc4)ccc(c23)C1=O | 14.4 |  | 9.4 | 9.9 |  | 16.4 | > 25
Cc1ccc([Se]CCNc2ccc3c4c(cccc24)C(=O)N(CCN(C)C)C3=O)cc1 | 21 |  | 21.3 | 20 |  | 19.3 | > 25
COc1ccc([Se]CCNc2ccc3c4c(cccc24)C(=O)N(CCN(C)C)C3=O)cc1 | 22.3 |  | 16.6 | 17.6 |  | 18.3 | 17.9
CCN(CC)CCN1C(=O)c2cccc3c(NCC[Se]c4ccccc4)ccc(c23)C1=O | 10.7 |  | 8.9 | 14.6 |  | 11.9 | 15.5
CN(C)CCN1C(=O)c2cccc3cc(N)cc(c23)C1=O [AMONAFIDE] |  |  | > 50 |  |  |  | 
CCCCCCCCN1C(=O)c2cccc3c(NCC[Se]c4ccccc4)ccc(c23)C1=O | 20.6 |  | 18.7 | 18.1 |  | 11.6 | 16.7
CN(C)CCN1C(=O)c2cccc3c(NCCSc4ccccc4)ccc(c23)C1=O | 18 | Active | 11.2 | 16.4 | 8.26 | 19.1 | 15.1
CCCCN1C(=O)c2cccc3c(NCC[Se]c4ccccc4)ccc(c23)C1=O | > 25 |  | > 25 | > 25 |  | > 25 | > 25
